Columns and labels:
[1] = biological target: T1, Nicotinic acetylcholine receptor alpha 5 subunit (Musca domestica, UniProt A9XFY4); experiment: Displacement of [3HIMI from nicotinic acetylcholine receptor in Musca domestica (house fly) head membranes incubated for 60 min by liquid scintillation counting method; design: species or system Membrane
T1 sequence (A9XFY4 whole entry): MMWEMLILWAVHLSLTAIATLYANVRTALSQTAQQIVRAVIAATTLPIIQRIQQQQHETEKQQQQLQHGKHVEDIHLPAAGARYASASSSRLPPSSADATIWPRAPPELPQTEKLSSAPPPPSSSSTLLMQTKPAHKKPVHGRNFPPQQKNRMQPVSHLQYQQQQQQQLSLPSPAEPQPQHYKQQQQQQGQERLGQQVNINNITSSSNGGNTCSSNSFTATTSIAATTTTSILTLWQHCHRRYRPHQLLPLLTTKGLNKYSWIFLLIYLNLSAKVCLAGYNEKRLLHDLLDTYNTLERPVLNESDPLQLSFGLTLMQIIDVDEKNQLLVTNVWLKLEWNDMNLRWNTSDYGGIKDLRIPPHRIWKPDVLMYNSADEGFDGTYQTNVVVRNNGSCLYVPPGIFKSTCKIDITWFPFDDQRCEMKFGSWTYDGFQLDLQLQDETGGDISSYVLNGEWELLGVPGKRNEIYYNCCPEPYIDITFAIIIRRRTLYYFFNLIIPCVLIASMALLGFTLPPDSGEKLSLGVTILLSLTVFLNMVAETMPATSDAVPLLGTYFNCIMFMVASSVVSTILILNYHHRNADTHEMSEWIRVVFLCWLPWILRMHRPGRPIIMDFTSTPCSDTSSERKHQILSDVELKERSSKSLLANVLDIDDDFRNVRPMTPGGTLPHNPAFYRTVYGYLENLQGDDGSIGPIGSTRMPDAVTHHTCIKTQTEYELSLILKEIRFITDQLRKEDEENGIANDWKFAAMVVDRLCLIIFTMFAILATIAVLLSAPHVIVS
How it was run: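 Housefly heads homogenized in pH 7.4 phosphate/sucrose/EDTA buffer; 700 g and 125,000 g spins; pellet resuspended in pH 7.4 phosphate, 50 mM NaCl, 0.1% Triton X-100. Membranes (3 mg/ml protein) preincubated with compound in DMSO 3-5 min at 24°C, then [3H]imidacloprid 10 nM final, 60 min at 24°C. GF/B filtration; IC50 for inhibition of specific binding.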

Musca domestica [2] = experiment: Insecticidal activity against female Musca domestica (house fly) administered through injection into dorsal side of thorax measured 1 hr post dose; type: functional
Musca domestica [3] = experiment: Insecticidal activity against female Musca domestica (house fly) administered through injection into dorsal side of thorax pre-treated with 0.2% w/v NIA and 0.2% w/v PB before compound injection measured 1 hr post dose; type: functional
How it was run: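 Female houseflies anesthetized with CO2 were given 1 µl methanol with NIA 0.2% and PB 0.2% (w/v) topically on the abdomen. After 1 h at 25°C, 0.22 µl of compound in 50% aqueous ethanol at various concentrations was injected. Dead or paralyzed flies were counted 1 h later at 25°C, and ED50 (mol/insect) was derived by probit analysis.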

Periplaneta americana = experiment: Neuroblocking potency against Periplaneta americana (American cockroach) abdominal central nerve cord assessed as compound concentration at which the frequency first reduced below 10 counts/30 secs […] by electrophysiologt method; type: functional

| Structure (SMILES) | IC50 [1] [nM] | ED50 (Musca domestica [2]) [fmol] | ED50 (Musca domestica [3]) [fmol] | Activity (Periplaneta americana) [µM] |
| --- | --- | --- | --- | --- |
| Clc1ccc([C@@H]2C[C@H]3CC[C@@H]2N3)cn1 [(+)-EPIBATIDINE] | 2790 | – | – | – |
| O=[N+]([O-])/N=C1\NCCN1Cc1ccc(Cl)nc1 [IMIDACLOPRID] | – | 2.2 | 0.26 | 2.3 |
| C[C@H](c1ccc(Cl)nc1)N1CCN/C1=N\[N+](=O)[O-] [(R)-METHYL-IMIDACLOPRID] | 950 | 55 | 2.3 | 73 |
| CN1CCC[C@H]1c1cccnc1 [NICOTINE] | 11900 | – | – | – |
| CN1CCC[C@@H]1c1cccnc1 [R-NICOTINE] | 422000 | – | – | – |
| C[C@@H](c1ccc(Cl)nc1)N1CCN/C1=N\[N+](=O)[O-] [(S)-METHYL-IMIDACLOPRID] | 190 | 45 | 1.1 | 5.9 |
| CC(c1ccc(Cl)nc1)N1CCN/C1=N\[N+](=O)[O-] (racemic) [(R,S)-METHYL-IMIDACLOPRID] | 210 | 26 | 1.7 | 15 |
| Clc1ccc([C@H]2C[C@@H]3CC[C@H]2N3)cn1 [(-)-EPIBATIDINE] | 1340 | – | – | – |

Source: ChEMBL document CHEMBL3046221, “Asymmetric chloronicotinyl insecticide, 1-[1-(6-chloro-3-pyridyl)ethyl]-2-nitroiminoimidazolidine: preparation, resolution and biological activities toward insects and their nerve preparations” (Biosci Biotechnol Biochem, 2003)
